Compound activity from PubChem BioAssay.
S1P3 agonist – agonists of human S1P3 receptor. AID 373. S1P3 NFAT-BLA reporter cells, agonism, FRET ratio; relative to 1 µM S1P, basal subtracted. 60,000 tested, 0.1% active. activation, % at 4.5 µM;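 active = activation above the screen-wide mean plus 3 SD, cut at about 4.5% in these data, passing the limit was not always enough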
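Measure – % activation relative to 1 µM S1P (100%), per plate · System – stable CHO line with human S1P3, Gα16, NFAT-BLA reporter · Timing – cells plated overnight, compound 4 h 37 °C, substrate 2 h RT · Technique – fluorescent BLA substrate, ex 405 nm, em 460/535 nm ratio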
5HT1E antag – blocks the human 5-HT1E serotonin receptor | P28566 | CHO 5-HT1E Ga15 NFAT-bla reporter, FRET, antagonist | inhibition, % at 6 µM | 65,000 tested, 0.99% active | AID 571;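 active = inhibition above a set limit, the mean inhibition across every tested compound plus 3 SD, cut at about 29% in these data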;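 also: signal is the 460 over 535 nm emission ratio of beta-lactamase substrate; 0% = agonist plus DMSO wells and 100% = wells without agonist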
5HT1a ag – agonists of human 5-HT1a serotonin receptor; CHO 5-HT1a Ga15 NFAT-bla reporter, FRET ratio; 0% basal, 100% maximal reference agonist; AID 567; activation, % at 10 µM; P08908; 65,000 tested, 0.56% active;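 active = activation above the screen-wide mean activation plus 3 SD, cut at about 19% in these data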;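 also: 0% = DMSO wells and 100% = 5-CT at EC100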
HTR1E agonist – agonists of human 5-HT1E serotonin receptor; P28566; CHO 5-HT1E Ga15 NFAT-bla reporter, FRET; 0% DMSO wells, 100% control agonist wells; activation, % at 6 µM; 65,000 tested, 0.69% active; AID 574;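 active = activation above a set limit, the screen-wide mean activation plus 3 SD, cut at about 8.5% in these data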;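 also: 100% = positive control agonist at 1 µM giving full maximal response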
S1P1 ag-PAM – agonists and agonism potentiators of human S1P1 receptor. activation, % at 9.5 µM. 56,000 tested, 0.57% active. AID 449. P21453. S1P1 CRE-bla cells, forskolin, beta-lactamase FRET, potentiator mode; S1P1 agonist co-added at EC20, 2 nM; 100% = saturating reference agonist, 0% = basal;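 active = activation above a cutoff set at the mean activation of all tested compounds plus 3 SD, cut at about 54% in these data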;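 also: forskolin at 4 µM as EC80 and the EC20 agonist is SEW2871; 100% = SEW2871 at its EC100 plus forskolin at EC80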
Target sequence (P21453 whole entry, looked up): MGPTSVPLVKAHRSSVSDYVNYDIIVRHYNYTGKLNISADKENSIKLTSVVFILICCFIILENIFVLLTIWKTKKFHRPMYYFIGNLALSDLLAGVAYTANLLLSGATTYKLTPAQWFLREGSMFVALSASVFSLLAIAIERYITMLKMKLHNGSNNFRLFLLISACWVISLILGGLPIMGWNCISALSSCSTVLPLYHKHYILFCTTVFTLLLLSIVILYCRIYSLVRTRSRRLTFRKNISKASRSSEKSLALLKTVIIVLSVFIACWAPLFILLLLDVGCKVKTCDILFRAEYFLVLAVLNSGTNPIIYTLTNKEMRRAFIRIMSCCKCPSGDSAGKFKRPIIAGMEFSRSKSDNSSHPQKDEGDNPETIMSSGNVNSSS
5-HT1A blocker – blocks the human serotonin 5-HT1a receptor. inhibition, % at 10 µM. P08908. 62,000 tested, 0.68% active. CHO 5-HT1a Ga15 NFAT-bla reporter, antagonist mode;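 active = inhibition above the mean of all tested compounds plus 3 SD, cut at about 43% in these data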;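 also: receptor stimulated by 5-CT agonist at 100 nM near EC80; beta-lactamase reporter measured by ratiometric fluorescence of a cleavable substrate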
* marks the source's active call; other numbers are inactive results. Most compounds without a hit are left out; they make up all but 3% or so of the library.

For COc1ccc(C2C(C(=O)Nc3ccccc3)=C(C)Nc3nc(CCCO)nn32)cc1 (configuration not stated) the results were S1P3 agonist -1, 5HT1E antag 6, 5HT1a ag -2, HTR1E agonist -2, S1P1 ag-PAM 2 and 5-HT1A blocker -6.
Screening COc1ccc2[nH]c3c(c2c1)CN(C)CC3 returned S1P3 agonist -1, 5HT1E antag 29*, 5HT1a ag 102*, HTR1E agonist 1, S1P1 ag-PAM 15 and 5-HT1A blocker 7.
For COc1ccccc1C(c1nnnn1Cc1ccccc1)N1CCN(c2nc3ccccc3s2)CC1 (configuration not stated) the results were S1P3 agonist -1, 5HT1E antag -9, 5HT1a ag 3, HTR1E agonist 1, S1P1 ag-PAM 4 and 5-HT1A blocker 44*.
N#Cc1nc(COc2ccc(Cl)cc2)oc1N1CCCCCC1 was read as S1P3 agonist -1, 5HT1E antag 15, 5HT1a ag -2, HTR1E agonist 0 and 5-HT1A blocker 28.
CC(C)c1ccc(NC(=O)CSc2nc3c(c(=O)[nH]2)CCC3)cc1 was read as S1P3 agonist -1, 5HT1E antag 5, 5HT1a ag -1, HTR1E agonist 1, S1P1 ag-PAM 5 and 5-HT1A blocker 3.
`Cc1cc(/C=N/n2cnnc2)c(C)n1-c1ccc(OCc2ccc(F)cc2)cc1` gave S1P3 agonist -2, 5HT1E antag 20, 5HT1a ag -2, HTR1E agonist 1, S1P1 ag-PAM 142* and 5-HT1A blocker 21.
Screening Cc1c(C(=O)NCCc2ccccc2)oc2ccc(S(=O)(=O)N3CCOCC3)cc12 returned 5HT1E antag 0, 5HT1a ag 1, HTR1E agonist 0 and 5-HT1A blocker -4.
For CCOC(=O)c1ccc(N=CC2=C(O)CC(c3ccco3)CC2=O)cc1 (configuration not stated) the results were S1P3 agonist -3, 5HT1E antag -7, 5HT1a ag 0, HTR1E agonist 0 and S1P1 ag-PAM 10.
For CC1=C(C(=O)OC2CCCC2)C(c2ccc(C)o2)C2=C(CC(c3cccs3)CC2=O)N1 (configuration not stated) the results were S1P3 agonist -2, 5HT1E antag 39*, 5HT1a ag 0, HTR1E agonist 0, S1P1 ag-PAM 14 and 5-HT1A blocker 45*.
COc1ccccc1N1CCN(CCNC(=O)Nc2cccc(C)c2C)CC1 was read as S1P3 agonist -1, 5HT1E antag 6, 5HT1a ag 41*, HTR1E agonist 8, S1P1 ag-PAM 10 and 5-HT1A blocker 13.
COC(=O)c1[nH]c2cc(C)ccc2c1NC(=O)CN1CCCc2ccccc21 was read as S1P3 agonist 0, 5HT1E antag -2, 5HT1a ag 265*, HTR1E agonist 2, S1P1 ag-PAM -4 and 5-HT1A blocker 18.
COc1ccc(-c2cc(=O)oc3cc(OCc4nn[nH]n4)ccc23)cc1 was read as S1P3 agonist -1, 5HT1E antag -11, 5HT1a ag 0, HTR1E agonist 1, S1P1 ag-PAM 16 and 5-HT1A blocker -2.
Screening Cn1cnnc1SCC(=O)Nc1ccccc1Sc1ccccc1 returned S1P3 agonist 1, 5HT1E antag -4, 5HT1a ag 311*, HTR1E agonist 0, S1P1 ag-PAM 7 and 5-HT1A blocker -10.
Screening COc1ccccc1N1CCN(CC(O)COc2c(OC)cccc2OC)CC1 (configuration not stated) returned S1P3 agonist -2, 5HT1E antag -4, 5HT1a ag -3, HTR1E agonist 3, S1P1 ag-PAM -28 and 5-HT1A blocker 95*.
For Cc1ccc(-c2csc(N3CCC(NS(=O)(=O)c4ccc5c(c4)OCCO5)CC3)n2)cc1 the results were S1P3 agonist -1, 5HT1E antag -1, 5HT1a ag 3, HTR1E agonist 6, S1P1 ag-PAM 107* and 5-HT1A blocker 19.
Cc1c(C(=O)OCC(C)C)[nH]c2c1C(=O)CC(c1ccco1)C2 (configuration not stated) was read as S1P3 agonist -2, 5HT1E antag 69*, 5HT1a ag -3, HTR1E agonist 0, S1P1 ag-PAM 13 and 5-HT1A blocker 53*.
For O=C(NCCCN1CCN(c2cccc(Cl)c2)CC1)C1CCC(=O)N1Cc1ccccc1Cl (configuration not stated) the results were S1P3 agonist 0, 5HT1E antag -5, 5HT1a ag 7, HTR1E agonist 14*, S1P1 ag-PAM -9 and 5-HT1A blocker 37.
`CC(OC(=O)c1ccccc1NCc1ccco1)C(=O)Nc1ncc(Cl)cc1Cl` (configuration not stated) gave 5HT1E antag -6, 5HT1a ag -3, HTR1E agonist 0 and 5-HT1A blocker 19.
Screening Cn1cccc1C(=O)Nc1nc(-c2ccccn2)cs1 returned S1P3 agonist 1, 5HT1E antag 2, 5HT1a ag -1, HTR1E agonist 0, S1P1 ag-PAM 6 and 5-HT1A blocker 15.
Screening CCCC(=O)Nc1ccc2oc(-c3ccc(OC)c(Br)c3)nc2c1 returned S1P3 agonist 0, 5HT1E antag 6, 5HT1a ag 1, HTR1E agonist 0, S1P1 ag-PAM 98* and 5-HT1A blocker -10.
Screening COc1ccccc1NC(=O)C1C2C=CC3(CN(Cc4cccnc4)C(=O)C13)O2 (configuration not stated) returned S1P3 agonist -1, 5HT1E antag 8, 5HT1a ag -2, HTR1E agonist 2, S1P1 ag-PAM 2 and 5-HT1A blocker -1.
For Cc1ccc(S(=O)(=O)N2CCOCC2)cc1C(=O)NCc1cn2ccsc2n1 the results were S1P3 agonist 1, 5HT1E antag -10, 5HT1a ag -1, HTR1E agonist 0, S1P1 ag-PAM 14 and 5-HT1A blocker -2.
Screening CCOc1ccccc1N1CCN(Cc2cccc(OC)c2O)CC1 returned S1P3 agonist -1, 5HT1E antag -6, 5HT1a ag 0, HTR1E agonist 4 and 5-HT1A blocker 28.
Screening CCC(=O)N1CCN=C1SCc1ccc(Cl)cc1 returned S1P3 agonist -1, 5HT1E antag 14, 5HT1a ag -1, HTR1E agonist 0, S1P1 ag-PAM 10 and 5-HT1A blocker -2.
For Cc1cc(Oc2ccc(-c3ccccc3)cc2)n2ncnc2n1 the results were S1P3 agonist 0, 5HT1E antag 34*, 5HT1a ag -3, HTR1E agonist 0, S1P1 ag-PAM 6 and 5-HT1A blocker 46*.
Screening c1coc(-c2nnc3sc(C4CCCCC4)nn23)c1 returned S1P3 agonist -1, 5HT1E antag -3, 5HT1a ag -3, HTR1E agonist 0 and S1P1 ag-PAM -7.
